For orientation: Ki means a measure of affinity in units of concentration, obtained from inhibition or displacement. Read a low Ki as tighter binding. A word on the bioavailability: it is the share of a dose that reaches the circulation, judged against a reference dose that is usually intravenous. Lower therefore signals little systemic uptake. The term clearance denotes a measure of how efficiently the substance is removed, as volume per time. Low readings indicate inefficient removal, high ones efficient removal. Usually Kp stands for the ratio of the level in a tissue or fluid to that in plasma or blood. The pKb is the Kb on a negative log10 scale, so that one unit is a factor of ten.

Activity calls are given as the source filed them. The rule behind the calls is not given here. Bounds are passed on as bounds.

Results on 19 compounds are retold here after ChEMBL document CHEMBL1146275, “5-HT2C antagonists based on fused heterotricyclic templates: design, synthesis and biological evaluation” (Bioorg Med Chem Lett, 2007).

In series [1] the target is T1, 5-hydroxytryptamine receptor 2C (Homo sapiens, UniProt P28335).
T1 sequence (P28335 whole entry): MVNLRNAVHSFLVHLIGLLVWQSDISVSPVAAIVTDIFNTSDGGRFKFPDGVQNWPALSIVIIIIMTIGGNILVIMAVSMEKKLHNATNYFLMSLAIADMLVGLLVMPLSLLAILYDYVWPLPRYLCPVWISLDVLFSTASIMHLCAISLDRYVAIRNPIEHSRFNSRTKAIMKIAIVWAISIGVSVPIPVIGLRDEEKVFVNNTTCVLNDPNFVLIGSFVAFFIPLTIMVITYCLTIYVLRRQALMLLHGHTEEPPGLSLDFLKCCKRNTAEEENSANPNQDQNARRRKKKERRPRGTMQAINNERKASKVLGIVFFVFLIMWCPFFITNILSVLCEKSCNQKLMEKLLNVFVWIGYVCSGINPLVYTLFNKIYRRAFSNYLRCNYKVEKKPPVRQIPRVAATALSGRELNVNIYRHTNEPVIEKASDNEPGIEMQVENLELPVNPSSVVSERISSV
The series is described as follows: Displacement of [3H]mesulergine from human 5HT2C receptor expressed in HEK293 cells. It is filed as cell-based. Background: Displacement assays read how much labelled ligand stays bound in the presence of the test substance.

Series [2] has as its target T2, 5-hydroxytryptamine receptor 2A (Homo sapiens, UniProt P28223). The series is described as follows: Displacement of [3H]ketanserin from human 5HT2A receptor expressed in HEK293 cells. It is filed as cell-based.
Series [3] addresses T3, 5-hydroxytryptamine receptor 2B (Homo sapiens, UniProt P41595). Nature of the series: Displacement of [3H]5-HT from human 5HT2B receptor expressed in HEK293 cells. It is filed as cell-based.
Series [4] addresses T2, 5-hydroxytryptamine receptor 2A. Nature of the series: Agonist activity at human 5HT2A receptor expressed in HEK293 cells by measuring intracellular calcium mobilization upto 10 uM. It is filed as functional, cell-based. A general note: A change in cytosolic calcium serves as a functional read-out for many receptors and channels.
The target of series [5] is T3, 5-hydroxytryptamine receptor 2B. Nature of the series: Agonist activity at human 5HT2B receptor expressed in HEK293 cells by measuring intracellular calcium mobilization upto 10 uM. It is filed as functional, cell-based.
Series [6] deals with T4, 5-hydroxytryptamine receptor 2C (Homo sapiens) (UniProt P28335).
T4 sequence (whole entry): T1 sequence (P28335 whole entry)
The series is described as follows: Agonist activity at human 5HT2C receptor expressed in HEK293 cells by measuring intracellular calcium mobilization upto 10 uM. It is filed as functional, cell-based.

The nature of series [7]: Bioavailability in rat at 3 mg/kg, po. As to conditions: in vivo. It is filed as ADME, organism-based. The method in brief:
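Oral dosing was 3 mg free base/kg by gavage (5 mL/kg) to male rats (n = 3), from 0.6 mg free base/mL in 0.5% w/v Methocel with 5% DMSO. The iv reference arm was 1 mg free base/kg as a bolus (2 mL/kg) in 25% (v/v) aqueous PEG400 with 5% (v/v) DMSO, n = 3.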

Series [8] in a line: Clearance in rat blood. As to conditions: whole blood. It is filed as ADME, organism-based. The procedure, abridged: (§1)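 Male rats (n = 3) received a 1 mg free base/kg iv bolus (2 mL/kg) of a 0.5 mg free base/mL solution in 25% (v/v) aqueous PEG400 containing 5% (v/v) DMSO. Brain penetration was assessed at 1 h.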
The nature of series [9]: Ratio of drug level in brain to plasma in rat. It is filed as ADME. The conditions noted are these: brain and plasma. The method in brief: as §1
Series [10] addresses T4, 5-hydroxytryptamine receptor 2C (Homo sapiens). The series is described as follows: Antagonist activity at human 5HT2C receptor expressed in HEK293 cells by measuring intracellular calcium mobilization. It is filed as functional, cell-based. The procedure, abridged: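 Antagonism measured as blockade of the 5-HT-evoked response at the human receptor, with affinity expressed as pKb.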

T3 sequence (P41595 whole entry): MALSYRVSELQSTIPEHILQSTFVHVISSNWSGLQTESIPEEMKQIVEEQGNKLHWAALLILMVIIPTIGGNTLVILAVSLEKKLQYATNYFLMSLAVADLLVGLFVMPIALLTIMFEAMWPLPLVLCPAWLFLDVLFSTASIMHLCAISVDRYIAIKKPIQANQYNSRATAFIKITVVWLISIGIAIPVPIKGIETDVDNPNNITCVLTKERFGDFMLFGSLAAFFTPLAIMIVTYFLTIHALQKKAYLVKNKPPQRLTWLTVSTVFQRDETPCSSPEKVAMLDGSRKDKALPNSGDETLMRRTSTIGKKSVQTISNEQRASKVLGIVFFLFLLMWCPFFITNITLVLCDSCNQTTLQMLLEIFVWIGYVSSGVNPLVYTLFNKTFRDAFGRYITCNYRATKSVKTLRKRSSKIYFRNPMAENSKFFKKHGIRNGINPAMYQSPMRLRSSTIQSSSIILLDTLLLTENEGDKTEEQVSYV
T2 sequence (P28223 whole entry): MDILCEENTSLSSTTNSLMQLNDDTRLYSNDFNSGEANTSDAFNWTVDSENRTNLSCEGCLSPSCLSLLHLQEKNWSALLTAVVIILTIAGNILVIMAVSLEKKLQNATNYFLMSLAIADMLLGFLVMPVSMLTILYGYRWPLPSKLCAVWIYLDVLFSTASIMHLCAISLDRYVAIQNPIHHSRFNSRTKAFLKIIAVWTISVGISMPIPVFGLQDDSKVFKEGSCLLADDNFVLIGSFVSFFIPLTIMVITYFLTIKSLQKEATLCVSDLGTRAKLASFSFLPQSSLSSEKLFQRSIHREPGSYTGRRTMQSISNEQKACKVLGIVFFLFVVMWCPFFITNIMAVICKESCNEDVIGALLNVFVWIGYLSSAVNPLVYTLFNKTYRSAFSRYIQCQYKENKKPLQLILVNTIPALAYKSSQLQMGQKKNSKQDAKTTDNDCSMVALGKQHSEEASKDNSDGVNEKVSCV

As for `COc1ccc(N2Cc3c(c4ccc(Cl)cc4n3C)C2=O)cc1OCCN1CCCCC1`, the Ki in series [1] was 5.01 nM; in [2], 316 nM; in series [3], 158 nM. In addition, the outcome in series [4], in series [5] and in [6] was inactive.

`COc1ccc(N2Cc3c(c4cc(Cl)ccc4n3C)C2=O)cc1OCCN1CCCCC1`: the Ki was 2.51 nM in series [1], 158 nM in [2] and more than 1000 nM in series [3]. In [7], this compound had a bioavailability of 21%. In [8], this compound returned a clearance of 39 mL/min/kg. Besides, the outcome in series [4], in [5] and in [6] was inactive.

For `COc1ccc(N2Cc3c(c4cc(Cl)ccc4n3C)C2=O)cc1OCCN1CCC(C)CC1`, the Ki was 3.16 nM in series [1], 126 nM in series [2] and 39.8 nM in series [3]. This compound showed a bioavailability in [7] of 44%. In series [8], this compound came in with a clearance of 23 mL/min/kg. The Kp in series [9] was determined as 1. Further, the outcome in series [4], in series [5] and in [6] was inactive. Further, the pKb in [10] turned out to be 8.6.

As to `COc1ccc(N2Cc3sc4ccccc4c3C2=O)cc1OCCN1CCCCC1`, the Ki is 3.16 nM in [1], 398 nM in series [2] and more than 631 nM in [3]. In addition, the outcome in series [4], in series [5] and in [6] was inactive.

Consider `COc1ccc2c(c1)c1c(n2C)CN(c2ccc(OC)c(OCCN3CCC(C)CC3)c2)C1=O`, for which the outcome in series [4], in series [5] and in [6] was inactive.

With `COc1ccc(N2Cc3c(c4ccc(F)cc4n3C)C2=O)cc1OCCN1CCC(C)CC1`, the Ki in series [1] was 15.8 nM; in series [2], 251 nM; in series [3] it was 251 nM. For the same compound, the result in series [4], in [5] and in series [6] was inactive. The pKb in series [10] is 7.5.

Regarding `COc1ccc(N2Cc3c(c4cc(Cl)c(Cl)cc4n3C)C2=O)cc1OCCN1CCCCC1`, the values for the Ki in series [1], in series [2] and in series [3] were 6.31 nM, 501 nM and 200 nM, respectively. For the same compound, the result in series [4], in series [5] and in [6] was inactive.

`COc1ccc(N2Cc3c(c4cc(F)ccc4n3C)C2=O)cc1OCCN1CCC(C)CC1`: the Ki in series [1] is 2.51 nM; in series [2], 158 nM; in series [3], 63.1 nM. Besides, the outcome in series [4], in series [5] and in series [6] was inactive. The pKb in [10] is 8.6.

`COc1ccc(N2Cc3c(c4ccc(F)cc4n3C)C2=O)cc1OCCN1CCCCC1`: the figures for the Ki in series [1], in [2] and in [3] were 12.6 nM, more than 10000 nM and more than 10000 nM, respectively. For the same compound, the result in series [4], in series [5] and in [6] was inactive.

For the compound `COc1ccc2c(c1)c1c(n2C)CN(c2ccc(OC)c(OCCN3CCCCC3)c2)C1=O`, the figures for the Ki in series [1], in series [2] and in series [3] were 31.6 nM, 1000 nM and 794 nM, respectively. The result in series [4], in series [5] and in [6] was inactive.

`COc1ccc(N2Cc3c(c4cccc(F)c4n3C)C2=O)cc1OCCN1CCCCC1`: the outcome in [4], in series [5] and in [6] was inactive.

Turning to `COc1ccc(N2C(=O)c3c(n(C)c4ccccc34)C2C)cc1OCCN1CCCCC1` (configuration not stated), the outcome in series [4], in series [5] and in series [6] was inactive.

For `COc1ccc(N2Cc3c(c4cccc(F)c4n3C)C2=O)cc1OCCN1CCC(C)CC1`, the Ki in series [1] is 2.51 nM; in series [2], 251 nM; in series [3], 31.6 nM. Moreover, the result in series [4], in [5] and in [6] was inactive.

`COc1ccc(N2Cc3c(c4cc(Cl)c(Cl)cc4n3C)C2=O)cc1OCCN1CCC(C)CC1`: the result in [4], in series [5] and in series [6] was inactive.

Regarding `COc1ccc(N2Cc3sc4ccccc4c3C2=O)cc1OCCN1CCC(C)CC1`, the figures for the inhibition constant Ki in series [1], in series [2] and in [3] were 1.58 nM, more than 794 nM and 200 nM, respectively. Also, the outcome in [4], in series [5] and in series [6] was inactive. Further, the pKb in [10] was 8.7.

`COc1ccc(N2Cc3cc4ccccc4cc3C2=O)cc1OCCN1CCCCC1`: the result in series [4], in series [5] and in [6] was inactive.

Take `COc1ccc(N2Cc3c(c4ccccc4n3C)C2=O)cc1OCCN1CCCCC1.Cl`: the values for the Ki in series [1], in series [2] and in series [3] were 6.31 nM, 501 nM and 200 nM, respectively. Also, the bioavailability in series [7] was 15%. Also, the clearance in [8] is 53 mL/min/kg. In addition, the outcome in series [4], in series [5] and in [6] was inactive.

For `COc1ccc(N2Cc3c(c4cc(F)ccc4n3C)C2=O)cc1OCCN1CCCCC1`, the outcome in series [4], in series [5] and in [6] was inactive.

For `COc1ccc(N2Cc3c(c4ccc(Cl)cc4n3C)C2=O)cc1OCCN1CCC(C)CC1`, the Ki is 3.98 nM in series [1], 251 nM in series [2] and 200 nM in series [3]. Besides, the result in series [4], in [5] and in series [6] was inactive.
